MPTP block – inhibitors of mitochondrial permeability transition pore; isolated mouse mitochondria, Ca2+ swelling absorbance, 30 min; inhibition, % at 10 µM; 360,000 compounds, 1.4% hits; AID 602449;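 active = inhibition of 50% or more, scaled per plate between neutral and stimulator controls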;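 note: 0% = DMSO wells given calcium and 100% = 1 mM EGTA wells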
CHO parental Ca – counter-screen for OX1R antagonists: effect in parental CHO cells | parental CHO-K1, ATP-induced calcium, Fluo-8 fluorescence | inhibition, % at 5.6 µM | 330,000 compounds, 0.63% hits;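 active = inhibition above that plate's mean sample inhibition plus 3 SD, cut at about 26% in these data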;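 note: 0% = ATP-challenged DMSO wells and 100% = DMSO wells without ATP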
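Material: Parental CHO cells | Reagent: ATP | Compound dosing: Single nominal dose of 5.6 µM per compound | Detection: Intracellular calcium via Fluo-8 no-wash fluorescent dye | Read-out: % inhibition of ATP-induced calcium mobilization | Benchmarks: Low control ATP plus DMSO, high control DMSO only | Replicates: Singlicate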
GPR7 antagonist – human neuropeptides B/W receptor 1 antagonism; P48145; GPR7-expressing cells, fluorescence antagonist assay; inhibition, % at 4.4 µM; 290,000 compounds, 1.1% hits; AID 1861; in the data active = inhibition above about 16%, passing the limit was not always enough;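 note: cells stimulated with the agonist NPW; 0% = agonist with vehicle and 100% = vehicle without agonist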
OX1R antag-1 – blocks the human orexin 1 receptor; inhibition, % at 6.6 µM; O43613; OX1R-expressing cells, FRET antagonist read-out; 330,000 compounds, 1.8% hits; in the data active = inhibition mostly above about 38%, no sharp cut-off; inactive = mostly below about 40%;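 note: 0% = agonist challenge alone and 100% = reference antagonist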
Target sequence (O43613 whole entry, looked up): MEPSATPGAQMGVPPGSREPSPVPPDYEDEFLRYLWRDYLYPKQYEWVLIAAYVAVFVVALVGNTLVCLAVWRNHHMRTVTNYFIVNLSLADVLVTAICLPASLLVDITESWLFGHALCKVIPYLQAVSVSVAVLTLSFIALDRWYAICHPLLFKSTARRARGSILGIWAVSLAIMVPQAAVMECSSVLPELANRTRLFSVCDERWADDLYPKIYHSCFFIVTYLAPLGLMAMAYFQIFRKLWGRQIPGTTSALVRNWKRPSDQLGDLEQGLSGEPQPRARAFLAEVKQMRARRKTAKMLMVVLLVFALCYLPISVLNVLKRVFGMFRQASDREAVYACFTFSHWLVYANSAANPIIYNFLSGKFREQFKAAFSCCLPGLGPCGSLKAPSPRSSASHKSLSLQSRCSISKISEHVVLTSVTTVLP
OX1R antag-2 – antagonists of human orexin 1 receptor; 330,000 compounds, 0.43% hits; AID 434989; inhibition, % at 5 µM; CHO/OX1R cells, Fluo-8 calcium fluorescence, orexin A; O43613;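 active = inhibition above its plate's threshold, mean inhibition of all tested compounds on the plate plus 3 SD, cut at about 37% in these data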;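 note: 0% = orexin A challenge wells and 100% = SB-334867-A antagonist wells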
OX1R HTRF confirm – OX1R (human) antagonism, HTRF confirmed; shares compounds with OX1R antag-1; OX1R-expressing cells, HTRF antagonist assay; inhibition, % at 6.6 µM; 1,800 compounds, 49% hits; in the data active = inhibition above about 55%;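 note: CHO cells expressing OX1R stimulated with orexin A at about EC80; 0% = agonist challenge alone and 100% = reference antagonist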
CHO-K1 HTRF cnt – signal in parental CHO-K1 cells, OX1R antagonist counter-screen | HTRF counterscreen | inhibition, % at 6.6 µM | shares compounds with OX1R antag-1 | 1,800 compounds, 48% hits; in the data active = inhibition above about 17%;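 note: 0% = agonist challenge with vehicle and 100% = vehicle alone without agonist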
The depositor's hits bear a star; nt = not tested or not shown. Rows were chosen to be rich in hits. Some 3.8% of all compounds tested hit in one or more screens of this group.

SMILES | MPTP block | CHO parental Ca | GPR7 antagonist | OX1R antag-1 | OX1R antag-2 | OX1R HTRF confirm | CHO-K1 HTRF cnt
CCCCNC1=CC(=O)C(=O)c2ccccc21 | 2 | 2 | -4 | 161* | -5 | 88* | 101*
COc1ccc(-n2nc([N+](=O)[O-])c(=NCc3cccnc3)n2O)cc1 | 2 | -9 | 3 | 123* | -3 | 61* | 78*
O=C(NCCc1ccncc1)Nc1ccc(Cl)c(Cl)c1 | 24 | -12 | 7 | 25 | -12 | nt | nt
CSc1nc2ccc(NC(=O)c3ccco3)cc2s1 | -1 | -7 | -6 | 16 | -15 | nt | nt
O=c1c2ccccc2nc(SCc2ccc(F)cc2Cl)n1CCCN1CCOCC1 | 1 | -47 | -7 | 9 | -27 | nt | nt
C=CCNc1nnc(Sc2ncccc2[N+](=O)[O-])s1 | 0 | -9 | 2 | 91* | -27 | 28 | 33*
CCC(Cc1ccccc1)NS(=O)(=O)c1ccc2c(c1)NC(=O)CO2 (configuration not stated) | -1 | -18 | -6 | 10 | -7 | nt | nt
COc1cc(C(=O)N2CCCN(c3nc4cc(C)ccc4cc3C#N)CC2)cc(OC)c1OC | nt | -30 | nt | 80* | 24 | 86* | 5
CC[n+]1ccc(/C=C2\Sc3ccccc3N2CCCS(=O)(=O)[O-])c2ccccc21 | 1 | 8 | 0 | 97* | 11 | 44 | 15
NC(=O)c1cccc2cc3ccccc3cc12 | 0 | -18 | 0 | 77* | 4 | 26 | 15
CCOC(=O)C1=CC[C@@H](c2cccc(Br)c2)N(S(=O)(=O)c2ccc(F)cc2)[C@H]1c1cccc(Cl)c1 | 4 | nt | nt | nt | nt | nt | nt
CN1CN=C(NS(=O)(=O)c2ccc([N+](=O)[O-])cc2)NC1 | 0 | -2 | -9 | 83* | -10 | 32 | 30*
Cc1oc(-c2ccc(Cl)cc2)nc1CN1CCC(C(=O)NCCCN2CCOCC2)CC1 | -3 | -8 | -5 | 1 | -13 | nt | nt
CCOC(=O)c1c(CSc2ccccc2)n(C)c2cc(Br)c(OC)c(O)c12 | 0 | -5 | -32 | 11 | -25 | nt | nt
O=[N+]([O-])c1cccc(-c2ccc3nnc(SCc4ccccn4)n3n2)c1 | 1 | -11 | -6 | 77* | -18 | 45 | 36*
CC(=O)OCCNc1cc(SC(C)C)c2nonc2c1[N+](=O)[O-] | 1 | -11 | -14 | 104* | -25 | 46 | 72*
Cc1ccc(C)c(S(=O)(=O)N2CCN(Cc3cc4c(cc3O)OCO4)CC2)c1 | 1 | -25 | nt | 5 | -4 | nt | nt
Cc1nc2ccc(NC(=O)c3ccc(Cl)c(NC(=O)c4cccs4)c3)cc2s1 | 0 | -12 | 1 | 81* | -16 | 38 | 8
CC1=C(C(=O)OC2CCCCC2)C(c2ccc(C)o2)C2=C(CCCC2=O)N1 (configuration not stated) | 7 | -15 | 9 | 99* | -32 | 87* | -1
Cc1ccc(S(=O)(=O)N(C)c2ccc(OCC(=O)Nc3ccc(S(C)(=O)=O)cc3)cc2)cc1 | 0 | nt | nt | nt | nt | nt | nt
Cc1nc(S/C(C(=O)O)=C2/C(=O)Nc3ccccc32)n[nH]1 | 1 | -2 | -11 | 78* | -6 | 42 | 46*
O=C(Nc1ccc(Cl)c(C(F)(F)F)c1)[C@@H]1CC=C[C@@H]2CCN(Cc3ccccc3)C(=O)[C@@H]21 | 3 | -21 | nt | 84* | 26 | 85* | 15
Nc1ccc(C=Cc2ccc(N)cc2)cc1 | 0 | nt | nt | nt | nt | nt | nt
O=C(CSCC(=O)N1CCN(c2ccccc2)CC1)Nc1nc(-c2ccc(Cl)s2)cs1 | 1 | 15 | -10 | 30 | -5 | nt | nt
CCOC(=O)N1CCC(NC(=O)C(NS(=O)(=O)c2cccc3nsnc23)c2ccccc2)CC1 (configuration not stated) | -1 | -15 | -17 | 91* | -27 | 34 | 13
SMILES | MPTP block | CHO parental Ca | GPR7 antagonist | OX1R antag-1 | OX1R antag-2 | OX1R HTRF confirm | CHO-K1 HTRF cnt
O=C(Nc1c[nH]c(=O)[nH]c1=O)c1ccc([N+](=O)[O-])cc1 | -1 | -5 | -4 | 138* | -6 | 49 | 72*
O=C(Nc1ccc2c(c1)OCCO2)C1c2ccccc2OCC(=O)N1CC(F)(F)F (configuration not stated) | -1 | nt | nt | nt | nt | nt | nt
COc1ccccc1N1CCN(S(=O)(=O)CCNC(=O)c2cccc(F)c2)CC1 | -1 | -17 | nt | 16 | -28 | nt | nt
Cc1cc(C(=O)N/N=C/c2ccc([N+](=O)[O-])o2)c(C)o1 | 4 | -5 | -17 | 32 | 8 | nt | nt
Cc1cc(C(=O)NNC(=S)NCc2ccco2)n(C)n1 | 0 | -3 | -14 | 14 | 1 | nt | nt
CCN1C(=O)/C(=C2/C=Cc3cc(C)ccc3N2CC)N(C)C1=S | 14 | -11 | 4 | 134* | -14 | 54 | 79*
OCC[C@@H]1C[C@H](O)[C@@H](O)[C@@]2(OCCCc3ccccc32)O1 | 0 | 10 | 2 | 25 | 17 | nt | nt
O=C(COc1ccccc1)N/N=C/c1ccc([N+](=O)[O-])o1 | 3 | 0 | -6 | 53 | -7 | nt | nt
O=[N+]([O-])c1cccc(/C=N/n2cnnc2)c1 | 1 | 0 | -8 | 77* | -5 | 26 | 31*
Cc1cc(C)n2[nH]c(=O)cc2n1 | -1 | nt | nt | nt | nt | nt | nt
O=C(c1nc2nc(-c3ccccc3)cc(C(F)(F)F)n2n1)N1CCOCC1 | 0 | -4 | -9 | 77* | 0 | 22 | 27*
CN(C)c1ccc(/C=c2\sc3n(c2=O)CCCN=3)cc1 | -5 | -11 | -4 | 116* | -13 | 36 | 31*
O=C(COc1ccc([N+](=O)[O-])cc1)NC(=O)NC1CCS(=O)(=O)C1 (configuration not stated) | -1 | nt | nt | nt | nt | nt | nt
CC1CC(C)CN(C(=O)C(C)N(C)CC(=O)Nc2ccc(Cl)cc2)C1 (configuration not stated) | -1 | -27 | 9 | 12 | -27 | nt | nt
C#Cc1ccc2c(c1)COc1c3ccccc3nn1-2 | 1 | -27 | nt | 84* | -26 | 60* | 14
Cc1ccc(C(=O)N/C(=C/c2ccc(-c3cccc([N+](=O)[O-])c3)o2)C(=O)NC(C)(C)C)cc1 | 11 | -20 | -3 | 85* | 3 | 69* | 14
O=C(NCc1cccnc1)C1CCCN(S(=O)(=O)c2cccc3nsnc23)C1 (configuration not stated) | 1 | -7 | -10 | 89* | -12 | 46 | 32*
CC(C)COP(=O)(OCC(C)C)C(Nc1ccccc1)c1ccccc1 (configuration not stated) | 7 | -24 | 7 | 23 | -27 | nt | nt
O=C(O)c1ccc(NC(=O)c2ccc3c(c2)C(=O)N(CC2CCCO2)C3=O)cc1 (configuration not stated) | 0 | -5 | -1 | 78* | -16 | 34 | 32*
CN1C(=O)/C(=C2\SC(=S)N(C(CCC(=O)O)C(=O)O)C2=O)c2ccccc21 (configuration not stated) | 0 | 0 | -5 | 142* | -15 | 57* | 102*

Assay outcomes from PubChem BioAssay.
